Assay results reported in ChEMBL document CHEMBL1157589, “Antifungal 3,5-disubstituted furanones: From 5-acyloxymethyl to 5-alkylidene derivatives” (Bioorg Med Chem, 2010).
Converted amounts (≈) assume the structure as drawn.

test system: Candida albicans; test: Antifungal activity against Candida albicans ATCC 90028 after 48 hrs by microdilution method; type: functional; settings: ATCC 90028, 48 h; call rule not given here
In short: (§1)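 Yeasts held on Sabouraud dextrose agar. MIC by NCCLS M27-A broth microdilution in RPMI 1640 with L-glutamine, buffered with 0.165 M MOPS to pH 7.0. Compounds in DMSO (≤2% final), twofold dilutions 500–0.48. Final inoculum 5 × 10³ ± 0.2 cfu mL⁻¹. Incubated at 35 °C; absorbance at 540 nm read at 24 and 48 h. MIC is 80% growth inhibition versus control; run twice in duplicate.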

MIC80 [µM] | Compound
125 (≈ 37.1 µg/mL) | CCOCC1C=C(c2ccc(Br)cc2)C(=O)O1 (stereo unspecified)
250 (≈ 73.8 µg/mL) | O=C1O/C(=C\CCO)C=C1c1ccc(Br)cc1

test system: Clavispora lusitaniae; test: Antifungal activity against Candida lusitaniae 2446/I after 24 hrs by microdilution method; type: functional; settings: not given; in short: as §1

MIC80 [µM] | Compound
125 (≈ 37.1 µg/mL) | CCOCC1C=C(c2ccc(Br)cc2)C(=O)O1 (stereo unspecified)
125 (≈ 36.9 µg/mL) | O=C1O/C(=C\CCO)C=C1c1ccc(Br)cc1

test system: Lichtheimia corymbifera; test: Antifungal activity against Absidia corymbifera 272 after 24 hrs by microdilution method; type: functional; settings: Lichtheimia corymbifera, 272, 24 h
In short: (§2)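 Filamentous strains held on Sabouraud dextrose agar. NCCLS M27-A broth microdilution in RPMI 1640 with L-glutamine and 0.165 M MOPS, pH 7.0. DMSO diluent ≤2% final; twofold dilutions 500–0.48. Inoculum 5 × 10³ ± 0.2 cfu mL⁻¹ final.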

MIC80 [µM] | Compound
125 (≈ 37.1 µg/mL) | CCOCC1C=C(c2ccc(Br)cc2)C(=O)O1 (stereo unspecified)
62.5 (≈ 18.4 µg/mL) | O=C1O/C(=C\CCO)C=C1c1ccc(Br)cc1

test system: Trichophyton mentagrophytes; test: Antifungal activity against Trichophyton mentagrophytes 445 after 72 hrs by microdilution method; type: functional; settings: Trichophyton mentagrophytes, 445, 72 h
In short: (§3)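 Dermatophyte held on Sabouraud dextrose agar. M27-A microdilution in MOPS-buffered (0.165 M, pH 7.0) RPMI 1640 with L-glutamine. DMSO ≤2% final; twofold dilutions 500–0.48. Inoculum 5 × 10³ ± 0.2 cfu mL⁻¹ final. Incubated at 35 °C; MIC read visually at 72 and 120 h as 80% inhibition of control growth; determined twice in duplicate.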

MIC80 [µM] | Compound
15.6 (≈ 4.64 µg/mL) | CCOCC1C=C(c2ccc(Br)cc2)C(=O)O1 (stereo unspecified)
31.2 (≈ 9.22 µg/mL) | O=C1O/C(=C\CCO)C=C1c1ccc(Br)cc1

test system: Nakaseomyces glabratus; test: Antifungal activity against Candida glabrata 20/I after 48 hrs by microdilution method; type: functional; settings: not given; in short: as §1

MIC80 [µM] | Compound
62.5 (≈ 18.6 µg/mL) | CCOCC1C=C(c2ccc(Br)cc2)C(=O)O1 (stereo unspecified)
250 (≈ 73.8 µg/mL) | O=C1O/C(=C\CCO)C=C1c1ccc(Br)cc1

test system: Candida tropicalis; test: Antifungal activity against Candida tropicalis 156 after 24 hrs by microdilution method; type: functional; settings: Candida tropicalis, 156, 24 h; in short: as §1

MIC80 [µM] | Compound
250 (≈ 74.3 µg/mL) | CCOCC1C=C(c2ccc(Br)cc2)C(=O)O1 (stereo unspecified)
125 (≈ 36.9 µg/mL) | O=C1O/C(=C\CCO)C=C1c1ccc(Br)cc1

test system: HeLa S3; test: Cytostatic activity against human HeLaS3 cells after 48 hrs by XTT assay; settings: Homo sapiens, HeLa S3, 48 h; read-out: IC50

IC50 [µM] | Compound
1.94 | CCOCC1C=C(c2ccc(Br)cc2)C(=O)O1 (stereo unspecified)

same assay, conditions: hela s3

IC50 | Compound
Not Active | O=C1O/C(=C\CCO)C=C1c1ccc(Br)cc1

test system: CCRF-CEM; test: Cytostatic activity against human CCRF-CEM cells after 72 hrs by XTT assay; type: functional, cell-based; settings: Homo sapiens, CCRF-CEM, 72 h; read-out: IC50
In short: (§4)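 Leukemia cells (L1210 ATCC CCL 219, CCRF-CEM ATCC CCL 119, HL-60 ATCC CCL 240) grown in 24-well plates in RPMI 1640 with fetal calf serum. Growth assessed 72 h after drug addition. Viability measured by XTT spectrophotometric assay; potency given as IC50.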

IC50 [µM] | Compound
9.82 | CCOCC1C=C(c2ccc(Br)cc2)C(=O)O1 (stereo unspecified)

same assay, conditions: ccrf-cem

IC50 | Compound
Not Active | O=C1O/C(=C\CCO)C=C1c1ccc(Br)cc1

test system: Nakaseomyces glabratus; test: Antifungal activity against Candida glabrata 20/I after 24 hrs by microdilution method; type: functional; settings: not given; in short: as §1

MIC80 [µM] | Compound
62.5 (≈ 18.6 µg/mL) | CCOCC1C=C(c2ccc(Br)cc2)C(=O)O1 (stereo unspecified)
62.5 (≈ 18.4 µg/mL) | O=C1O/C(=C\CCO)C=C1c1ccc(Br)cc1

test system: Pichia kudriavzevii; test: Antifungal activity against Candida krusei E28 after 24 hrs by microdilution method; type: functional; settings: E28, 24 h; in short: as §1

MIC80 [µM] | Compound
250 (≈ 74.3 µg/mL) | CCOCC1C=C(c2ccc(Br)cc2)C(=O)O1 (stereo unspecified)
250 (≈ 73.8 µg/mL) | O=C1O/C(=C\CCO)C=C1c1ccc(Br)cc1

test system: Clavispora lusitaniae; test: Antifungal activity against Candida lusitaniae 2446/I after 48 hrs by microdilution method; type: functional; settings: not given; in short: as §1

MIC80 [µM] | Compound
250 (≈ 74.3 µg/mL) | CCOCC1C=C(c2ccc(Br)cc2)C(=O)O1 (stereo unspecified)
250 (≈ 73.8 µg/mL) | O=C1O/C(=C\CCO)C=C1c1ccc(Br)cc1

test system: Candida albicans; test: Antifungal activity against Candida albicans ATCC 44859 after 24 hrs by microdilution method; type: functional; settings: ATCC 44859, 24 h; in short: as §1

MIC80 [µM] | Compound
31.2 (≈ 9.29 µg/mL) | CCOCC1C=C(c2ccc(Br)cc2)C(=O)O1 (stereo unspecified)
62.5 (≈ 18.4 µg/mL) | O=C1O/C(=C\CCO)C=C1c1ccc(Br)cc1

test system: Pichia kudriavzevii; test: Antifungal activity against Candida krusei ATCC 6258 after 24 hrs by microdilution method; type: functional; settings: ATCC 6258, 24 h; in short: as §1

MIC80 [µM] | Compound
250 (≈ 74.3 µg/mL) | CCOCC1C=C(c2ccc(Br)cc2)C(=O)O1 (stereo unspecified)
125 (≈ 36.9 µg/mL) | O=C1O/C(=C\CCO)C=C1c1ccc(Br)cc1

test system: Lichtheimia corymbifera; test: Antifungal activity against Absidia corymbifera 272 after 48 hrs by microdilution method; type: functional; settings: Lichtheimia corymbifera, 272, 48 h; in short: as §2

MIC80 [µM] | Compound
125 (≈ 37.1 µg/mL) | CCOCC1C=C(c2ccc(Br)cc2)C(=O)O1 (stereo unspecified)
62.5 (≈ 18.4 µg/mL) | O=C1O/C(=C\CCO)C=C1c1ccc(Br)cc1

test system: L1210; test: Cytostatic activity against mouse L1210 cells after 72 hrs by XTT assay; type: functional, cell-based; settings: l1210; in short: as §4

IC50 | Compound
Not Active | CCOCC1C=C(c2ccc(Br)cc2)C(=O)O1 (stereo unspecified)
Not Active | O=C1O/C(=C\CCO)C=C1c1ccc(Br)cc1

test system: Candida parapsilosis; test: Antifungal activity against Candida parapsilosis ATCC 22019 after 48 hrs by microdilution method; type: functional; settings: Lodderomyces parapsilosis, ATCC 22019, 48 h; in short: as §1

MIC80 [µM] | Compound
250 (≈ 74.3 µg/mL) | CCOCC1C=C(c2ccc(Br)cc2)C(=O)O1 (stereo unspecified)
125 (≈ 36.9 µg/mL) | O=C1O/C(=C\CCO)C=C1c1ccc(Br)cc1

test system: Trichophyton mentagrophytes; test: Antifungal activity against Trichophyton mentagrophytes 445 after 120 hrs by microdilution method; type: functional; settings: Trichophyton mentagrophytes, 445, 120 h; in short: as §3

MIC80 [µM] | Compound
15.6 (≈ 4.64 µg/mL) | CCOCC1C=C(c2ccc(Br)cc2)C(=O)O1 (stereo unspecified)
31.2 (≈ 9.22 µg/mL) | O=C1O/C(=C\CCO)C=C1c1ccc(Br)cc1

test system: Candida albicans; test: Antifungal activity against Candida albicans ATCC 90028 after 24 hrs by microdilution method; type: functional; settings: ATCC 90028, 24 h; in short: as §1

MIC80 [µM] | Compound
125 (≈ 37.1 µg/mL) | CCOCC1C=C(c2ccc(Br)cc2)C(=O)O1 (stereo unspecified)
125 (≈ 36.9 µg/mL) | O=C1O/C(=C\CCO)C=C1c1ccc(Br)cc1

test system: HL-60; test: Cytostatic activity against human HL60 cells after 72 hrs by XTT assay; type: functional, cell-based; settings: hl-60; in short: as §4

IC50 | Compound
Not Active | CCOCC1C=C(c2ccc(Br)cc2)C(=O)O1 (stereo unspecified)
Not Active | O=C1O/C(=C\CCO)C=C1c1ccc(Br)cc1

test system: Aspergillus fumigatus; test: Antifungal activity against Aspergillus fumigatus 231 after 24 hrs by microdilution method; type: functional; settings: Aspergillus fumigatus, 231, 24 h; in short: as §2

MIC80 [µM] | Compound
62.5 (≈ 18.6 µg/mL) | CCOCC1C=C(c2ccc(Br)cc2)C(=O)O1 (stereo unspecified)
125 (≈ 36.9 µg/mL) | O=C1O/C(=C\CCO)C=C1c1ccc(Br)cc1

test system: Trichosporon beigelii; test: Antifungal activity against Trichosporon beigelii 1188 after 24 hrs by microdilution method; type: functional; settings: Trichosporon beigelii, 1188, 24 h; in short: as §1

MIC80 [µM] | Compound
125 (≈ 37.1 µg/mL) | CCOCC1C=C(c2ccc(Br)cc2)C(=O)O1 (stereo unspecified)
125 (≈ 36.9 µg/mL) | O=C1O/C(=C\CCO)C=C1c1ccc(Br)cc1

test system: Pichia kudriavzevii; test: Antifungal activity against Candida krusei ATCC 6258 after 48 hrs by microdilution method; type: functional; settings: ATCC 6258, 48 h; in short: as §1

MIC80 [µM] | Compound
250 (≈ 74.3 µg/mL) | CCOCC1C=C(c2ccc(Br)cc2)C(=O)O1 (stereo unspecified)
250 (≈ 73.8 µg/mL) | O=C1O/C(=C\CCO)C=C1c1ccc(Br)cc1

test system: Candida parapsilosis; test: Antifungal activity against Candida parapsilosis ATCC 22019 after 24 hrs by microdilution method; type: functional; settings: Lodderomyces parapsilosis, ATCC 22019, 24 h; in short: as §1

MIC80 [µM] | Compound
125 (≈ 37.1 µg/mL) | CCOCC1C=C(c2ccc(Br)cc2)C(=O)O1 (stereo unspecified)
125 (≈ 36.9 µg/mL) | O=C1O/C(=C\CCO)C=C1c1ccc(Br)cc1

test system: Candida albicans; test: Antifungal activity against Candida albicans ATCC 44859 after 48 hrs by microdilution method; type: functional; settings: ATCC 44859, 48 h; in short: as §1

MIC80 [µM] | Compound
62.5 (≈ 18.6 µg/mL) | CCOCC1C=C(c2ccc(Br)cc2)C(=O)O1 (stereo unspecified)
125 (≈ 36.9 µg/mL) | O=C1O/C(=C\CCO)C=C1c1ccc(Br)cc1

test system: Trichosporon beigelii; test: Antifungal activity against Trichosporon beigelii 1188 after 48 hrs by microdilution method; type: functional; settings: Trichosporon beigelii, 1188, 48 h; in short: as §1

MIC80 [µM] | Compound
250 (≈ 74.3 µg/mL) | CCOCC1C=C(c2ccc(Br)cc2)C(=O)O1 (stereo unspecified)
125 (≈ 36.9 µg/mL) | O=C1O/C(=C\CCO)C=C1c1ccc(Br)cc1

test system: Pichia kudriavzevii; test: Antifungal activity against Candida krusei E28 after 48 hrs by microdilution method; type: functional; settings: E28, 48 h; in short: as §1

MIC80 [µM] | Compound
250 (≈ 74.3 µg/mL) | CCOCC1C=C(c2ccc(Br)cc2)C(=O)O1 (stereo unspecified)
250 (≈ 73.8 µg/mL) | O=C1O/C(=C\CCO)C=C1c1ccc(Br)cc1

test system: Aspergillus fumigatus; test: Antifungal activity against Aspergillus fumigatus 231 after 48 hrs by microdilution method; type: functional; settings: Aspergillus fumigatus, 231, 48 h; in short: as §2

MIC80 [µM] | Compound
125 (≈ 37.1 µg/mL) | CCOCC1C=C(c2ccc(Br)cc2)C(=O)O1 (stereo unspecified)
250 (≈ 73.8 µg/mL) | O=C1O/C(=C\CCO)C=C1c1ccc(Br)cc1

test system: Candida tropicalis; test: Antifungal activity against Candida tropicalis 156 after 48 hrs by microdilution method; type: functional; settings: Candida tropicalis, 156, 48 h; in short: as §1

MIC80 [µM] | Compound
250 (≈ 74.3 µg/mL) | CCOCC1C=C(c2ccc(Br)cc2)C(=O)O1 (stereo unspecified)
250 (≈ 73.8 µg/mL) | O=C1O/C(=C\CCO)C=C1c1ccc(Br)cc1
